Rows were chosen to be rich in hits. Some 1.5% of all compounds tested hit in one or more screens of this group.
CCR6 antag = antagonists of human CCR6 receptor; P51684; CHO-K1 CCR6 PathHunter beta-arrestin, luminescence, CCL20-stimulated; inhibition, % at 20 µM; 340,000 compounds, 0.49% hits;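 active means compounds whose inhibition of the agonist-driven luminescence signal at 20 µM reaches about 50%, limit read from the data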;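 further: cells stimulated with CCL20 at 14 nM final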
Target sequence (P51684 whole entry, looked up): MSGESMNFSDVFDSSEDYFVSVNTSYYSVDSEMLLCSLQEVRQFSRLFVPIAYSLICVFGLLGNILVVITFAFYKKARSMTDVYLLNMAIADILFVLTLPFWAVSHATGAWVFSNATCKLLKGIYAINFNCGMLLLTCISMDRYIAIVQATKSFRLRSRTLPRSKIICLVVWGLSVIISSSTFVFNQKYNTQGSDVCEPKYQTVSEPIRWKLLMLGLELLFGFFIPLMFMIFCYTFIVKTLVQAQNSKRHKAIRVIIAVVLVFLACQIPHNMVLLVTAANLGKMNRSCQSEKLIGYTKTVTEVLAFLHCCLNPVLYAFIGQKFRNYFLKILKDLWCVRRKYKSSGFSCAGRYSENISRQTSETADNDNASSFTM
APJ ag = activates the human apelin receptor APJ | P35414 | 330,000 compounds, 0.11% hits | AID 2520 | activation, % at 20 µM | CHO-K1 APJ PathHunter beta-arrestin, luminescence; 0% DMSO wells, 100% apelin;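 active means activation more than six SD over the plate average, tested at 20 µM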
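Test system: CHO-K1 APJ beta-arrestin complementation cell line | Compound: Single test compound dose, 20 µM final, 1% DMSO | Incubation: Compound 90 min 25 °C, reagent 1 h | Measured by: beta-gal luminescence | Read-out basis: APJ–arrestin association signal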
APJ antagonist = APJ receptor antagonism; CHO-K1 APJ beta-arrestin complementation, luminescence; inhibition, % at 20 µM; 330,000 compounds, 0.32% hits; AID 2521; P35414;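 active means inhibition above about 40% at 20 µM, limit read from the data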;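 further: cells challenged with 10 nM apelin-13 agonist together with compound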
EBI2 block = blocks human EBI2 receptor beta-arrestin signaling; P32249; EBI2 beta-arrestin recruitment, luminescence, 7a,25-OHC stimulated; inhibition, % at 5 µM; 360,000 compounds, 0.81% hits; in the data active means inhibition above about 38%;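 further: enzyme fragment complementation signal reports receptor beta-arrestin coupling in cells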
CXCR6 block = blocks human CXCR6 beta-arrestin recruitment; O00574; CHO-K1 PathHunter CXCR6 beta-arrestin, luminescence; inhibition, % at 20 µM; 360,000 compounds, 0.36% hits; in the data active means inhibition above about 34%, passing the limit was not always enough;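 further: antagonist mode with CXCL16 agonist at 10 nM final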
EBI2 antag conf = confirmation of human EBI2 receptor antagonists. AID 651997. inhibition, % at 5 µM. EBI2 beta-arrestin luminescence, 7a,25-OHC antagonism. shares compounds with EBI2 block. 2,400 compounds, 29% hits;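 active means inhibition of at least 50%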
EBI2 ag = EBI2 agonism counter-screen; shares compounds with EBI2 block; EBI2-expressing cells, agonist mode, luminescence, 60 min; 0% vehicle, 100% 7α,25-dihydroxycholesterol control; activation, % at 5 µM; 2,400 tested, under 10 active;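 active means activation of at least 50%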
bGal counter = counter-screen for EBI2 antagonists: E. coli beta-galactosidase inhibition. inhibition, % at 5 µM. 2,400 compounds, 1% hits. AID 652176. purified beta-galactosidase, luminescent Galacton Star, 15 min. shares compounds with EBI2 block;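 active means replicate-average signal at least 3 plate SD below neutral wells, shown as high inhibition, flagging enzyme-inhibiting false positives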;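 further: higher means stronger loss of beta-gal luminescence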
Hits are given with their value; 0 = inactive; - = no result shown.

SMILES	CCR6 antag	APJ ag	APJ antagonist	EBI2 block	CXCR6 block	EBI2 antag conf	EBI2 ag	bGal counter
COc1cc2nc(CN3CCN(S(=O)(=O)c4ccc(Br)cc4)CC3)[nH]c(=O)c2cc1OC	0	0	0	55	0	0	0	0
Cc1ccc(CNC(=O)c2ccc(N3CCCC3=O)cc2)cc1	0	0	0	62.7	0	0	0	0
COc1ccc(S(=O)(=O)N2CCOCC2)cc1NC(=O)C1CC(=O)N(c2ccc3c(c2)OCCO3)C1 (stereo not drawn)	-	-	-	0	0	-	-	-
FC(F)(F)Oc1ccccc1C(c1nnnn1-c1ccc2c(c1)OCCO2)N1CCN(C/C=C/c2ccccc2)CC1 (stereo not drawn)	-	-	-	81	0	56	0	0
CCOc1cc(C=NNC(=O)N(c2ccccc2)c2ccccc2)ccc1O	-	-	-	0	0	-	-	-
CC(C)C[C@H]1CNC(=O)C(=O)N1C[C@@H]1CCCN1C[C@H](Cc1ccccc1)N1C[C@H](Cc2ccccc2)N(CCc2ccccc2)C(=O)C1=O	-	-	-	0	0	-	-	-
O=C(NCc1ccco1)c1cc([N+](=O)[O-])ccc1N1CCCCC1	0	0	0	53	0	0	0	0
CCc1cc2cc(C(=O)N3CCN(Cc4ccccc4)CC3)sc2s1	0	0	0	97	0	85	0	0
CSc1ccc(/C=C/c2ccc3cccc(O)c3n2)cc1	0	0	0	0	0	-	-	-
O=C(NCc1ccc(Cl)cc1)c1ccc(N2CCCC2=O)cc1	0	0	0	54.9	0	0	0	0
O=C(Nc1cccc(OC(F)(F)F)c1)c1ccc(-c2cccnc2)c2ccoc12	-	-	-	38	0	0	0	0
COc1ccc(-c2nc(N)ncc2Oc2ccccc2Br)c(O)c1	0	0	0	62	0	0	0	0
O=C(Nc1nnc([C@H]2C[C@H](O)[C@@H](CO)O2)s1)c1cccc(OC(F)(F)F)c1	-	-	-	0	0	-	-	-
CCOc1ccc(NC(=S)N(CCOC)C2CCN(C(C)C)CC2)cc1	0	0	0	54	0	0	0	0
COC(=O)[C@@]1(Cc2ccc(OC)cc2)[C@H]2c3cc(C(=O)N4CCCC4)n(CCn4cc([N+](=O)[O-])nc4C)c3C[C@H]2CN1C(=O)c1ccccc1	0	0	0	0	0	-	-	-
CC(C)Oc1ccc(CN2CCC2(C)C(=O)Nc2cnc3ccccc3c2)cc1 (stereo not drawn)	-	-	-	0	0	-	-	-
COc1ccccc1NC(=O)Nc1ccccc1N1CCOCC1	0	0	0	0	0	-	-	-
COc1ccc(OCCN2CCN(S(=O)(=O)c3ccccc3C#N)CC2)cc1	0	0	0	0	0	-	-	-
COc1ccc(N2C(=O)C3CC(C)=C(C)CC3C2=O)c(OC)c1 (stereo not drawn)	0	0	0	0	0	-	-	-
Cc1ccc(NC(=O)N2CCC(O)(c3ccc(Cl)cc3)CC2)cc1	0	0	0	78	0	75	0	0
COc1cc(/C=C2/C(=O)NN(c3ccc(C)c(Cl)c3)C2=O)cc([N+](=O)[O-])c1O	0	0	0	0	0	-	-	-
O=C(COc1ccc(Cl)cc1)NCCSCc1cccc(Cl)c1	0	0	0	66	0	0	0	0
O=C(NCc1ccc(F)cc1)C1CCCN(C(=O)Nc2ccc(F)cc2)C1 (stereo not drawn)	0	0	0	51	0	0	0	0
COc1ccc(NCCNc2ccc(OC)cc2)cc1	0	0	0	40	0	0	0	0
CC1CCc2c(sc(NC(=S)NC(=O)c3ccccc3)c2C#N)C1 (stereo not drawn)	0	0	0	0	0	-	-	-
SMILES	CCR6 antag	APJ ag	APJ antagonist	EBI2 block	CXCR6 block	EBI2 antag conf	EBI2 ag	bGal counter
O=C(NCCc1c[nH]c2ccccc12)c1cccc(S(=O)(=O)Nc2ccccc2Cl)c1	0	0	0	0	0	-	-	-
CC(=O)Nc1cccc(-c2ccnc3c2CC(C)(C(=O)Nc2ccc(C(C)C)cc2)O3)c1 (stereo not drawn)	-	-	-	0	0	-	-	-
COc1ccc(C(NC(=O)C2CCN(Cc3ccc(Oc4ccccc4)cc3)CC2)c2ccccn2)cc1 (stereo not drawn)	-	-	-	0	0	-	-	-
CCc1ccc(OCCCC(=O)Nc2ccc(S(N)(=O)=O)cc2)cc1	0	0	0	0	0	-	-	-
CN1C(=O)c2ccc(C(=O)Nc3ccc4c(c3)OCO4)cc2C1=O	0	0	0	45	0	0	0	0
O=C(NCc1ccc(Cl)cc1)C1CCN(S(=O)(=O)c2ccc(F)cc2)CC1	0	0	0	51	0	0	0	0
COc1ccc(NC(=O)c2ccc3c(c2)C(=O)N(CC2CCCO2)C3=O)cc1O (stereo not drawn)	0	0	0	0	0	-	-	-
O=C(Nc1ccc(Oc2ccccc2)nc1)C1CCCCN1Cc1ccc(O)cc1 (stereo not drawn)	-	0	0	85.6	0	54.7	0	0
NS(=O)(=O)c1ccc(N/N=C/c2cn(-c3ccccc3)nc2-c2cccs2)cc1	0	0	0	41	0	0	0	0
COC(=O)[C@@]12C[C@@H](CC(=O)NCc3cccc4ccccc34)C(=O)N(Cc3ccco3)C1=CCC(C)(C)C2	-	-	-	0	-	-	-	-
CCCCn1nnnc1C(c1cccs1)N1CCN(C/C=C/c2ccccc2)CC1 (stereo not drawn)	-	-	-	43.7	0	0	0	0
N#Cc1ccc(/C=C\c2nccc3c2[nH]c2ccccc23)cc1	0	0	0	47.8	0	0	0	0
CN(c1ccc(C(=O)Nc2ccc(Cl)cn2)cc1)S(=O)(=O)c1ccccc1	0	0	0	50.4	0	55.5	0	0
Cc1c(CCOC(=O)c2ccc(Cl)cc2Cl)sc[n+]1CC(=O)c1ccc(Br)cc1	0	0	0	0	0	-	-	-
O=C(COc1ccc2ccccc2c1)N1CCN(c2ccccc2)CC1	0	0	0	50	0	0	0	0
CCC(C(=O)NCc1cccnc1)n1nc(C)n2c(cc3occc32)c1=O (stereo not drawn)	0	0	0	0	0	-	-	-
O=C(OCc1ccccc1)N1CCN(C(c2ccnc3ccccc23)c2nnnn2-c2ccc3c(c2)OCCO3)CC1 (stereo not drawn)	-	-	-	60	0	0	0	0
ON=C1C2CC=C(c3ccccc3)C1CCC2 (stereo not drawn)	0	-	-	0	0	-	-	-
COc1ccc(/C=C/C(=O)c2cc3c(cc2N)OCO3)cc1	0	0	0	62.7	0	0	0	0
O=[N+]([O-])c1ccc(N2CCN(C(=S)NCc3ccc(Cl)cc3)CC2)cc1	0	0	0	51.9	0	0	0	0
O=C(NCCO)c1cccc(-c2cnc3c(Nc4cccc(OC(F)(F)C(F)F)c4)nccn23)c1	-	-	-	0	0	-	-	-
O=C(Nc1ccc(N2CCN(C(=O)c3cccs3)CC2)cc1)c1ccco1	0	0	0	0	0	-	-	-
COc1ccc(-c2c(C)nn3c(N4CCN(Cc5ccccc5)CC4)cc(C)nc23)cc1OC	0	0	0	0	0	-	-	-
CCOC(=O)C1CCN(C(=O)c2cc3c(C)cc(C)cc3[nH]2)CC1	0	0	0	46	0	0	0	0

Source: PubChem BioAssay
